Results from publication PMC2635062 (Cancer research, 2009).
Where two headings read alike, the source gives them in different places.

Experiments:
[1] = tested on: MRC5, WI-38 and IMR-90 normal lung fibroblast cell lines; test: Caspase Glo 3/7 assay, normal lung fibroblasts; assay type: cell-based, human; conditions: control, 1 microM for 72 hours
SiHa = test: CellTiter-Glo cytotoxicity assay, SiHa; assay type: cell-based; conditions: Homo sapiens
In short: (§1)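 About 5,000 cells/well were dosed either continuously or for a 1 h pulse. After the pulse, cells were washed with pre-warmed medium and kept drug-free. Viability was read by CellTiter-Glo luminescence 72 h after dosing began. IC50 was the half-maximal growth-inhibiting concentration.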

HCT-116 = test: CellTiter-Glo cytotoxicity assay, HCT-116; assay type: cell-based; conditions: Homo sapiens
In short: as §1

SKNSH = test: CellTiter-Glo cytotoxicity assay, SKNSH; assay type: cell-based; conditions: Homo sapiens, SK-N-SH
In short: as §1

cancer cell lines = test: CellTiter-Glo cytotoxicity assay, cancer cell lines in general; assay type: cell-based, human
In short: as §1

[2] = tested on: various cancer cell lines; conditions: read-out: IC50 against various cancer cell lines; in vitro; cited from earlier work
SiHa cells = test: Caspase Glo 3/7 assay, SiHa; assay type: cell-based, human; conditions: 10 or 30 μM with 50 nM compound 3, 72 hours

CN[C@@H]1C[C@H]2O[C@@](C)([C@@H]1OC)n1c3ccccc3c3c4c(c5c6ccccc6n2c5c31)C(=O)NC4 [staurosporine]
Caspase 3/7 activation [1]: dramatic induction of caspases

CCC(=C/[C@H](C)C/C=C/C(C)=C/[C@@H](C)C(=O)[C@@H](C)[C@H](O)[C@@H](C)C/C(C)=C/C(=O)O)/C=C/[C@@H]1OC(=O)C=C[C@@H]1C [Leptomycin B]
IC50 (SiHa; 72 h, read-out: SiHa (IC50 nM) 72h): 0.4 nM
IC50 (SiHa; read-out: SiHa (IC50 nM) 1h): 2.1 nM
IC50 (HCT-116; HCT-116, 72 h, read-out: HCT-116 (IC50 nM) 72h): 0.3 nM
IC50 (HCT-116; HCT-116, read-out: HCT-116 (IC50 nM) 1h): 4.3 nM
IC50 (SKNSH; 72 h, read-out: SKNSH (IC50 nM) 72h): 0.4 nM
IC50 (SKNSH; read-out: SKNSH (IC50 nM) 1h): 4.1 nM
IC50 (cancer cell lines; Homo sapiens, read-out: IC50, one hour exposure): < 5 nM
IC50, 72 hour exposure (cancer cell lines; most cancer cell lines, 72 hour exposure): sub-nanomolar
IC50 [2]: 0.1 to 10 nM

Cc1ccc(C(=O)Cn2c3c(sc2=N)CCCC3)cc1 [pifithrin-alpha]
Effect on compound 3-induced apoptosis (caspase 3/7) (SiHa cells): blocked compound 3-induced apoptosis
